Published values of several laboratories.
Compare with care: the assays were run in different laboratories.
Cell line: ACHN
Effect on: cell growth or viability

Cc1cc(C)n(C(=S)[S][Au][PH](CCCCCC[PH]([Au][S]C(=S)n2nc(C)cc2C)(c2ccccc2)c2ccccc2)(c2ccccc2)c2ccccc2)n1  GI50: 752 nM
COc1ccc(-c2ccc(-c3ccc(C(=N)N)nc3)s2)cc1Cl  GI50: 1770 nM
S=C([S][Au-][P+](CCCCCC[P+]([Au-][S]C(=S)n1cccn1)(c1ccccc1)c1ccccc1)(c1ccccc1)c1ccccc1)n1cccn1  GI50: 1450 nM
COc1ccc(C(=O)/C=C/c2cc3c(cc2Br)OCO3)cc1S(N)(=O)=O  inhibition (SRB; 10 µM): 123%
CC1=CC(=O)C(C(C)C)=CC1=O  IC50 (CCK-8; 48 h): 53000 nM
COc1cc(-c2ccc(-c3ccc(C(=N)N)nc3)s2)cc(OC)c1OC  GI50: 1730 nM
COc1cccc(Oc2ccccc2NC(=O)CNC(=O)c2cccc3ccccc23)c1  GI50 (SRB; 48 h): 398 nM
COc1ccc(C(=O)/C=C/c2ccccc2Br)cc1S(N)(=O)=O  GI50 (SRB; 48 h): 1800 nM
